The results in this text go back to ChEMBL document CHEMBL2046412, “Xanthine oxidase inhibitory activity of constituents of Cinnamomum cassia twigs” (Bioorg Med Chem Lett, 2012).

Assay [1] has as its target T1, Xanthine dehydrogenase/oxidase (Homo sapiens, UniProt P47989). Put plainly: Inhibition of xanthine oxidase- mediated uric acid formation at 50 ug/mL after 5 mins by spectrophotometry.
Assay [2] concerns the target T1, Xanthine dehydrogenase/oxidase. Put plainly: Inhibition of xanthine oxidase- mediated uric acid formation after 5 mins by spectrophotometry. Put shortly: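 Inhibition was taken relative to uric acid formed in the uninhibited control, and IC50 was derived from the mean of triplicate measurements.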

Molecules are shown by their SMILES.

The term inhibition denotes the share of the control response that was lost under treatment. A high value points to a response far below the control. As a reminder, the IC50 is the concentration at which inhibition is half-maximal. Low values mean higher potency, high ones lower potency.

T1 sequence (P47989 whole entry): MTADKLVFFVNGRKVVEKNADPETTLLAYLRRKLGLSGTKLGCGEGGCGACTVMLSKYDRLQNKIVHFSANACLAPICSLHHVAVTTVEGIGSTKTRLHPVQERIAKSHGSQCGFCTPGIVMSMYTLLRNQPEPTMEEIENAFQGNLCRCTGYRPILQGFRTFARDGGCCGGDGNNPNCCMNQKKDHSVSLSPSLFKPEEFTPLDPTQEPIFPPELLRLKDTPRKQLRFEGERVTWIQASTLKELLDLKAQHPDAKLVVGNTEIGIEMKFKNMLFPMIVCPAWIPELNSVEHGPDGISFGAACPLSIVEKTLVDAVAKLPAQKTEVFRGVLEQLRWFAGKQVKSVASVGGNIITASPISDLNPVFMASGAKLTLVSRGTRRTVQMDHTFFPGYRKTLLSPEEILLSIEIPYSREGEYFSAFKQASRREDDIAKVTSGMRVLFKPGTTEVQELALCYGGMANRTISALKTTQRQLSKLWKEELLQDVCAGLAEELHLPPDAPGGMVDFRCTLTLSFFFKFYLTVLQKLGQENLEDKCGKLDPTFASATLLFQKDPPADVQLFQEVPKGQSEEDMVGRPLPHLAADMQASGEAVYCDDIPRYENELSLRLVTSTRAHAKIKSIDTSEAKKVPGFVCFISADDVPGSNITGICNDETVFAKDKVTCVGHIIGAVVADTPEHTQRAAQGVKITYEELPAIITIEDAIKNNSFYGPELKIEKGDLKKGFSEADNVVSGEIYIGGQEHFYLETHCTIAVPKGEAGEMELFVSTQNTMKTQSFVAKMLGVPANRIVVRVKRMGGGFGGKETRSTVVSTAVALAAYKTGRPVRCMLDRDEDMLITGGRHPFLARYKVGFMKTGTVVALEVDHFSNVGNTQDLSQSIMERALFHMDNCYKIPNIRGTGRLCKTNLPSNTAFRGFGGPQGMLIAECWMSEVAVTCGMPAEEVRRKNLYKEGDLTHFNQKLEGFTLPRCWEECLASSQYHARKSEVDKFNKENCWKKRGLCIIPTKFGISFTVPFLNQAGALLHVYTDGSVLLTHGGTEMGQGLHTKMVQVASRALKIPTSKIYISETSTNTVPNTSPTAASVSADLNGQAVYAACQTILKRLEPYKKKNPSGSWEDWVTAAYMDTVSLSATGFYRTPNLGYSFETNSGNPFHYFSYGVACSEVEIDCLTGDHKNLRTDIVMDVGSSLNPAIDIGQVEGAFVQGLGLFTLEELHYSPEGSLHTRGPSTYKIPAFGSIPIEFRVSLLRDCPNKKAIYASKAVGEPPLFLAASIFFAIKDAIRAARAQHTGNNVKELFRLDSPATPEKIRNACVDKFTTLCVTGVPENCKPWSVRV

`O=C/C=C/c1ccccc1`: in assay [1], at 50 µg/mL the inhibition was 96.7%. Further, in assay [2], the half-inhibitory concentration (IC50) is 59 µM.

`COc1ccccc1/C=C/C=O` returned an inhibition at 50 µg/mL in assay [1] of 95.8%. Further, in assay [2], inhibition was half-maximal at 85.1 µM (IC50).

For `O=C/C=C/c1ccccc1O` [2-HYDROXYCINNAMALDEHYDE], 50 µg/mL produced 94.2% inhibition in assay [1]. This molecule gave a half-maximal inhibitory concentration (IC50) in assay [2] of 98.5 µM.

`COC(=O)c1cccc(O[C@@H]2O[C@H](CO[C@@H]3OC[C@](O)(CO)[C@H]3O)[C@@H](O)[C@H](O)[C@H]2O)c1` [CINNACASOLIDE A] returned an inhibition at 50 µg/mL in assay [1] of 22.2%. In assay [2], this molecule came in with an IC50 of more than 112 µM.

As for `OC/C=C/c1ccccc1O[C@@H]1O[C@H](CO[C@@H]2OC[C@](O)(CO)[C@H]2O)[C@@H](O)[C@H](O)[C@H]1O` [CINNACASOLIDE B], the inhibition at 50 µg/mL in assay [1] was 35.4%. The IC50 in assay [2] was more than 113 µM.

In assay [1], `COc1cc(O[C@@H]2O[C@H](CO)[C@@H](O)[C@H](O)[C@H]2O)ccc1Oc1ccc(O[C@@H]2O[C@H](CO)[C@@H](O)[C@H](O)[C@H]2O)c(OC)c1` [CINNACASOLIDE C] showed an inhibition at 50 µg/mL of 28.2%. The molecule also came in with an IC50 in assay [2] of more than 85.2 µM.

Consider `O=C(O)/C=C/c1ccccc1` [CINNAMIC ACID], for which the inhibition at 50 µg/mL in assay [1] was 93.4%. The half-maximal inhibitory concentration (IC50) in assay [2] was 178 µM.

The molecule `OC/C=C/c1ccccc1` [CINNAMIC ALCOHOL] displayed an inhibition at 50 µg/mL in assay [1] of 47.6%. In assay [2], the 50% inhibitory concentration (IC50) was more than 373 µM.

Take `COc1cc(/C=C/C=O)ccc1O` [CONIFERYL ALDEHYDE]: testing at 50 µg/mL in assay [1] gave an inhibition of 72.5%. In assay [2], this molecule gave an IC50 of 204 µM.

For `O=C(O)CCc1ccccc1O[C@@H]1O[C@H](CO)[C@@H](O)[C@H](O)[C@H]1O` [DIHYDROMELILOTOSIDE], 50 µg/mL produced 45.4% inhibition in assay [1]. The molecule also displayed an IC50 in assay [2] of more than 152 µM.

In turn, `COC(=O)CCc1ccccc1O[C@@H]1O[C@H](CO)[C@@H](O)[C@H](O)[C@H]1O` [METHYL DIHYDROMELILOTOSIDE] displayed an inhibition at 50 µg/mL in assay [1] of 22.4%. In assay [2], this molecule showed an IC50 of more than 146 µM.

Molecule `O=C(O)/C=C/c1ccccc1O` [O-COUMARIC ACID] came in with an inhibition at 50 µg/mL in assay [1] of 73.2%. In assay [2], this molecule showed a half-inhibitory concentration (IC50) of 196 µM.

For the molecule `O[C@@H]1[C@@H](O)[C@@H](OC/C=C/c2ccccc2)O[C@H](CO[C@@H]2OC[C@H](O)[C@H](O)[C@H]2O)[C@H]1O` [ROSAVIN], at 50 µg/mL the inhibition in assay [1] was 18.7%. Further, the IC50 in assay [2] is more than 117 µM.
